Source: publication PMC4837022 (Nature chemical biology, 2016)

Tests used:
Type in all cases: cell-based, murine
[1] = system: CD4+ T-cell blasts (S-phase entry); test: S-phase entry by EdU labeling, delayed inhibitor addition; conditions: GDC-0941 1.5 µM added 12 hours after IL-2 stimulation
[2] = system: pSTAT5 in CD4+ T-cell blasts; test: pSTAT5 time course after IL-2 stimulation; conditions: tofacitinib 50 nM
Outline: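 Rested mouse CD4+ T-cell blasts received 15 nM test compound or a reference JAK inhibitor (50 nM), 2 h before or 90 min after rhIL-2 (50 u/mL). pSTAT5 and pS6 (Ser240/244) were read by phosphoflow at the indicated times from 15 min onward: 2% PFA fixation, 90% methanol permeabilisation, barcoding. MFI was normalised to the 15-min DMSO maximum and given as mean ± SEM of 4–10 independent experiments.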

[3] = system: CD4+ T-cell blasts; test: IL-2-driven T-cell proliferation; conditions: Mus musculus, read-out: EC90 for blocking T-cell proliferation

| Compound | S-phase entry [1] | reduction of pSTAT5 levels during the second wave [2] [%] | EC90 [3] [nM] |
| --- | --- | --- | --- |
| CS(=O)(=O)N1CCN(Cc2cc3nc(-c4cccc5[nH]ncc45)nc(N4CCOCC4)c3s2)CC1 [GDC0941] | prevented the majority of cells from entering S-phase |  |  |
| C[C@@H]1CCN(C(=O)CC#N)C[C@@H]1N(C)c1ncnc2[nH]ccc12 [tofacitinib] |  | > 50 | 50 |
